This is a sample that favours compounds with a hit; in the whole collection about 1.9% have one here.
UHRF1 binding = human UHRF1 methylated DNA binding inhibitors; hit rate 0.75% among 370,000; UHRF1 binding to methylated oligo, TR-FRET; Q96T88; inhibition, % at 4.4 µM; in the data active = inhibition above about 21%;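 also: UHRF1 SRA domain binding a hemimethylated CpG hairpin DNA probe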
LEDGF integ inh = blocks HIV-1 LEDGF/p75-dependent DNA integration; TR-FRET IN-LEDGF/p75 DNA integration, Eu/Cy5; inhibition, % at 3.7 µM; hit rate 0.64% among 370,000;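 active = inhibition above the screen-wide mean plus 3 SD, cut at about 13% in these data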;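 also: signal is the Cy5 over europium emission ratio at 671 and 618 nm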
MBD2 DNA inh = inhibitors of human MBD2 binding to methylated oligonucleotide; Q9UBB5; TR-FRET; inhibition, % at 4.4 µM; hit rate 0.31% among 370,000; AID 686964; in the data active = inhibition above about 13%
TDP2 absorb = blocks human TDP2 phosphodiesterase activity; O95551; recombinant TDP2, T5PNP hydrolysis, p-nitrophenol absorbance 415 nm; inhibition, % at 12.8 µM; hit rate 0.34% among 370,000; AID 720702;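 active = inhibition above the mean of all tested compounds plus 3 SD, set per campaign, cut at about 25% in these data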
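Material: recombinant human TDP2; quantity: TDP2 enzyme at 120 nM final; medium: Tris-HCl pH 7.5 with MgCl2; compound: single concentration, 12.8 µM nominal, with 1% DMSO; incubation: 2 h enzyme incubation at 37 °C; signal: epi absorbance; measure: percent inhibition; benchmarks: high control without enzyme, low control DMSO plus TDP2; repeats: singlicate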
Tn6 DDE FP = inhibitors of Tn6 peptide binding to human fibrin DD(E); P02675; Fibrin DD(E) TRITC-Tn6 fluorescence polarization displacement; inhibition, % at 8.3 µM; hit rate 0.21% among 370,000; AID 720509;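 active = inhibition above a per-campaign cutoff: mean of compounds within control limits plus 3 SD, cut at about 15% in these data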
Target sequence (P02675 whole entry, looked up): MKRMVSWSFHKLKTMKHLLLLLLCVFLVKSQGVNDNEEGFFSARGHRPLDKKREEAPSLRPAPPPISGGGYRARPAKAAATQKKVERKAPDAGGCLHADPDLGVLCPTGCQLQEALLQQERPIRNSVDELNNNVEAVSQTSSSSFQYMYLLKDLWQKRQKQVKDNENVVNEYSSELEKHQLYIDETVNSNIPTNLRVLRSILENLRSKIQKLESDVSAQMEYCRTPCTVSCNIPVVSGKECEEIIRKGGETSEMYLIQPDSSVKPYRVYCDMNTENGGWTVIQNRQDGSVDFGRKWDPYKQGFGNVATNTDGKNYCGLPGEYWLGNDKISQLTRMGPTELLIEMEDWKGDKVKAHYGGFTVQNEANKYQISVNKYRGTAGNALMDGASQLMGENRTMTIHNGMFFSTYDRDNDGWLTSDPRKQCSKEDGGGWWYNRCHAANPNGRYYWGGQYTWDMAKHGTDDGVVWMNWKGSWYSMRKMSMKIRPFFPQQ
Tn7 DDE FP = disrupts Tn7 cyclic peptide binding to fibrin D-Dimer-E complex. hit rate 0.13% among 370,000. inhibition, % at 8.3 µM. FP displacement of FITC-Tn7 peptide from fibrin DD(E); 0% = median of compound wells per plate. P02675. AID 720508;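 active = inhibition above the mean of compounds falling within the control limits plus 3 SD of them, cut at about 14% in these data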
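Assay system: Fibrin-DD(E) protein isolated from polymerized human fibrin clots; read-out basis: percent inhibition; medium: Tris/NaCl/CaCl2 buffer, pH 7.8; signal: FP measurement; incubation: 10 min plus 3 h, room temperature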
TDP2 inh conf = confirmation of human TDP2 inhibitors | shares compounds with TDP2 absorb | recombinant human TDP2, absorbance read-out | inhibition, % at 12.8 µM | hit rate 22% among 1,100 | AID 743263; in the data active = inhibition above about 25%
Of the large screens only hits and unclear results are named; the others gave an inactive call (follow-up assays come after a bar, where shown).

Cc1ccc(Cc2c(C3CCCCC3)nc3c4ccccc4ccn23)cc1	none
COc1ccc(-n2c(COc3ccc(Cl)cc3)nnc2SCC(=O)c2ccc(-c3ccccc3)cc2)cc1	none
COc1cc(C(=S)N2CCCCC2)ccc1OCC(=O)Nc1ccc(F)cc1	TDP2 absorb 51 | TDP2 inh conf inactive
Nc1ccn([C@@H]2O[C@H](C(=O)N[C@H](Cc3ccccc3)C(=O)N3CCC(F)(F)CC3)[C@@H](O)[C@H]2O)c(=O)n1	none
CC1=C(C(=O)N2CCOCC2)CC(CC(=O)NCc2cccc3ccccc23)C(=O)N1CCCN1CCCC1=O (centres undefined)	none
CCOc1ccc(NC(=S)NC(=O)/C=C/c2ccco2)cc1	none
Cc1[nH][nH]c(=O)c1C(c1c(C)[nH][nH]c1=O)c1cn(C)c2ccccc12	TDP2 absorb 49 | TDP2 inh conf inactive
O=C(NCc1ccccc1)[C@H]1CCCN1C(=O)[C@H]1CCCN1C(=O)N1CCCCC1	none
NS(=O)(=O)c1ccc(NC(=S)NCc2ccccc2Cl)cc1	none
O=C1c2nccnc2C(=O)N1c1ccc(C(F)(F)F)cc1	TDP2 absorb 28 | TDP2 inh conf inactive
Nc1ccc2nn(-c3ccc(F)cc3)nc2c1	TDP2 absorb 34 | TDP2 inh conf inactive
Cc1cc(C)cc(NC(=O)CSc2nnc(CN3CCOCC3)n2C)c1	none
CC1(C(=O)NCc2ccccc2)CN(S(C)(=O)=O)CC(=O)N1CCc1ccccc1 (centres undefined)	none
Cc1cc2cc(CNC(=O)c3ccc(Br)o3)ccc2n1C	none
O=C(CSc1ccc(Cl)cc1)NC1=NN(c2ccccc2)C(=O)C1	TDP2 absorb 25.4 | TDP2 inh conf inactive
Cc1cc(C)c(NC(=O)CSc2nnc(CN3CCOCC3)n2C)c(C)c1	TDP2 absorb 26.1 | TDP2 inh conf inactive
Cc1cc(C)nc(SCC(=O)Nc2nc(-c3ccccc3)c(-c3ccccc3)o2)n1	none
CCCNC(=O)c1cc2ccccc2c(=O)o1	none
CN(NC(=O)C(=O)NCc1ccco1)C(=O)NC1CCCCC1	none
Cc1cc(C)c(C#N)c(SCC(=O)N(CCC#N)c2ccc3c(c2)OCCO3)n1	TDP2 absorb 25 | TDP2 inh conf inactive
Cc1nn(-c2ccccc2)c2c1C(c1c(C)[nH]c(C#N)c1C)C(C#N)=C(N)O2 (centres undefined)	TDP2 absorb 35 | TDP2 inh conf inactive
COc1cc(C2C(C#N)=C(N)Oc3n[nH]c(-c4cccs4)c32)cc(OC)c1O (centres undefined)	TDP2 absorb 37 | TDP2 inh conf inactive
Brc1ccc(CN2CCN(c3ncc(Cc4ccccc4)cn3)CC2)cc1	none
C=CCn1c(N)c(C(=O)NCC2CCCO2)c2nc3ccccc3nc21 (centres undefined)	TDP2 absorb 35.0 | TDP2 inh conf inactive
CC1=NN(c2cccc(Cl)c2)C(=O)C1	TDP2 absorb 51 | TDP2 inh conf inactive
Cc1ccc(S(=O)(=O)/N=C2\C=C(Nc3cccc(C(=O)O)c3)C(=O)c3ccccc32)c(C)c1	TDP2 absorb 62 | TDP2 inh conf 70
CCOC(=O)C1CCN(C2=C(NS(=O)(=O)c3ccc(Br)cc3)C(=O)c3ccccc3C2=O)CC1	TDP2 absorb 30 | TDP2 inh conf inactive
COc1ccc(/C=C/C(=O)c2ccc3c(c2)OCO3)cc1OC	none
CCOC(=O)C1=CC[C@@H](c2ccccc2)C(C#N)(C#N)[C@H]1/C=C/c1ccccc1	none
O=C(/C=C/c1cccc([N+](=O)[O-])c1)NCCN1C(=O)S/C(=C\c2cccnc2)C1=O	TDP2 absorb 25 | TDP2 inh conf inactive
CCOc1ccc(/C=C2/SC(=S)N(n3c(C)ccc3C)C2=O)cc1	none

High-throughput results as filed in PubChem BioAssay.
